Screening results: PubChem BioAssay, several laboratories
PLAP activator – activators of human placental alkaline phosphatase | purified PLAP enzyme, luminescent substrate read-out; stronger effect = higher value | AID 696 | 96,000 compounds, 1.2% hits | activation fold at 20 µM; in the data active means activation fold above about 2
Target sequence (P05187 whole entry, looked up): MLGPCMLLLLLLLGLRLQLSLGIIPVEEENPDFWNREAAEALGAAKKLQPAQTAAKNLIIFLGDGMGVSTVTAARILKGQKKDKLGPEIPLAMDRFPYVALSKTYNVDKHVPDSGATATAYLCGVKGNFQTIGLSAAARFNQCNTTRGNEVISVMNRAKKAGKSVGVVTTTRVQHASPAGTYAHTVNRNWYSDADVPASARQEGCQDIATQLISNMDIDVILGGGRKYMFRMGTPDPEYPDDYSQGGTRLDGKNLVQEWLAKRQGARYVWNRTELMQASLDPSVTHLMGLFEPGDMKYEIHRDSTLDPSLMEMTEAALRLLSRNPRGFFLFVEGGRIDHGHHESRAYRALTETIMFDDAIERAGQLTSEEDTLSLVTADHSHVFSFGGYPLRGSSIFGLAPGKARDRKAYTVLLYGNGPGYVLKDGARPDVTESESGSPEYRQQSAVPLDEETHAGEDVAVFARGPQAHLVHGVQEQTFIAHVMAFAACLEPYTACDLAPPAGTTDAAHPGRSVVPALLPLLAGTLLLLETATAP
PostGolgi ctrl – growth of the yeast control strain, post-Golgi counter-screen; AID 738; 98,000 compounds, 5% hits; inhibition, % at 10 µM; efflux-deficient yeast background strain, growth absorbance A615, 16 h
tolC growth inh – growth inhibitors of E. coli BW25113 tolC mutant; OD615; growth inhibition, % at 10 µM (by protocol); 65,000 compounds, 2.2% hits;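 active means growth inhibition at or above a cutoff equal to the mean over every tested compound plus 3 SD, cut at about 60% in these data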;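 further: growth measured after 20 h incubation at 37 °C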
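System: E. coli ΔtolC::kan strain BW25113; Buffer or medium: LB broth supplemented with 50 µg/mL kanamycin; Compound: 10 µM final, single dose; Incubation: bacterial growth with compound for 20 h at 37 °C; Signal: A615 absorbance measurement; Evaluation: growth inhibition in percent.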
E coli WT exp – E. coli BW25113 growth inhibition, expanded screen | growth inhibition, % at 100 µM | AID 710 | 98,000 compounds, 0.15% hits | OD600 absorbance;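 active means growth inhibition above about 50% at one test dose, limit read from the data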;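 further: growth measured after 20 h incubation at 37 °C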
PostGolgi yeast – growth inhibition of a yeast mutant, post-Golgi transport screen | 98,000 compounds, 0.9% hits | AID 739 | inhibition, % at 10 µM | post-Golgi transport phenotypic cell assay;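 further: yeast cells grown in 1536-well plates; yeast grown about 18 h at 30C before absorbance read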
HePTP inh – human HePTP phosphatase inhibition; 110,000 compounds, 0.64% hits; inhibition, % at 20 µM; recombinant HePTP phosphatase activity, OD absorbance; P35236; in the data active means inhibition above about 50%;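 further: plate controls were vehicle for no effect and reference inhibitor for full effect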
Active calls of the source: *; x = no result given. Only some compounds are listed: those with a hit (about 5.4% of all), similar ones and a draw of the others. Unless noted, no stated cut-off is given here; in the data, active means inhibition above about 30%; inactive means the rest.

SMILES	PLAP activator	PostGolgi ctrl	tolC growth inh	E coli WT exp	PostGolgi yeast	HePTP inh
COC(=O)c1ccccc1NC(=O)c1cnn2c(C(F)F)cc(C3CC3)nc12	1.1	42.9*	13.1	-5.0	17.5	-0.3
CCOc1cccc(-c2nnc3sc(-c4cc(OC)c(OC)cc4OC)nn23)c1	1	x	-0.3	x	x	-1.6
Cc1cc(C)c(C(=O)/C(=C/c2cccc(Br)c2)c2ccccc2)c(=O)[nH]1	x	x	x	x	x	1.4
O=C(OCC(=O)N1CCN(C(=O)c2ccco2)CC1)c1cc(-c2ccc(F)cc2)nc2ccccc12	1.5	73.2*	11.0	-6.0	47.3*	-5.0
Cc1cc(C)nc(NC2=NCC(=O)N2c2cc(Cl)cc(Cl)c2)n1	0.9	9.2	-20.1	-2.0	-0.3	6.3
CCC(C)(C)n1nnnc1CN(Cc1ccc(Cl)cc1)Cc1ccco1	1.4	15.2	81.4*	3.0	2.3	12.6
CCn1c(C)cc2c(c1=O)C(c1ccccc1)C(C(=O)OC)=C(N)O2 (stereo not given)	1.1	8.4	x	-2.0	-6.3	x
CCOC(=O)c1nnc(-c2ccccc2)nc1NCc1ccccc1	1.2	35.2*	x	-5.0	14.9	x
Cc1ccccc1NS(=O)(=O)c1cc(C(=O)NCCC2=CCCCC2)ccc1Cl	1.1	17.4	x	-8.0	-1.0	x
Cc1ccc2[nH]c(=O)c(C(=O)/C=C\c3ccc(Br)cc3)c(-c3ccccc3)c2c1	x	x	x	x	x	-2.7
CC(C)CC(c1nnnn1C(C)C)N1CCN(c2ccccc2)CC1 (stereo not given)	1.2	61.0*	x	-2.0	-6.8	x
CC1CCCN(C(C(=O)Nc2ccc3c(c2)OCO3)c2ccccc2)C1 (stereo not given)	2*	19.5	8.5	16.0	3.3	7.7
O=C(c1ccc2nc(N3CCOCC3)sc2c1)N1CCC(Cc2ccccc2)CC1	1.6	3.5	x	-1.0	21.6	x
O=C1C(=Cc2ccccc2F)C(=O)c2ccccc21	x	x	x	x	x	4.8
O=C(c1cc2ccccc2o1)N1CCN(c2ccccc2Cl)CC1	1.1	39.9*	100.0*	-10.0	1.4	2.6
O=C(Nc1nnc(-c2ccc3c(c2)OCCO3)o1)c1ccc(Cc2ccccc2)cc1	1.1	10.7	100.0*	-1.0	-4.0	1.4
CCc1nnc(NC(=O)c2ccc(S(=O)(=O)N(CCOC)CCOC)cc2)o1	1.2	5.9	-4.6	-3.0	-13.9	14.2
C=C(C)Cn1c(-c2ccccc2)n[nH]c1=S	x	x	x	x	x	-7.3
O=c1[nH]cnc2scc(C3COc4ccccc4O3)c12 (stereo not given)	2.1*	8.2	22.2	4.0	13.2	6.5
COc1ccc(-c2cc(-c3c(O)c(OC)c4occc4c3OC)[nH]n2)cc1	2.3*	55.6*	x	11.0	15.8	x
CCOc1ccc(C(=O)Nc2ccc(NC(=O)c3ccccc3Cl)cc2)cc1Br	x	x	x	x	x	11.5
c1ccc(CC2CCN(Cc3nc(-c4ccccc4)no3)CC2)cc1	0.9	21.7	69.9*	2.0	4.3	5.4
O=C(NNC(=S)Nc1ccccc1)c1cccnc1	x	x	x	x	x	-20.6
CCN(CC)c1ccc(C(=O)Nc2ccncc2)cc1	x	x	x	x	x	7.1
O=C(Nc1ccc(N2CCN(Cc3ccccc3)CC2)cc1)c1ncn[nH]1	0.8	30.8*	6.8	-1.0	-1.6	11.9
SMILES	PLAP activator	PostGolgi ctrl	tolC growth inh	E coli WT exp	PostGolgi yeast	HePTP inh
O=C(OCC(=O)N1CCN(C(=O)c2ccco2)CC1)c1cc(-c2ccccc2)nc2ccccc12	1.5	47.5*	27.6	-14.0	43.6*	-1.8
C=CCOCC(O)CSCc1ccc(Cl)cc1 (stereo not given)	x	x	x	x	x	7.6
COC(=O)C1=C(C)N(Cc2ccco2)C(=O)/C1=C\c1ccc(OC)c([N+](=O)[O-])c1	x	x	x	x	x	-13.0
Cc1ccc(NC(=O)CCC(=O)NNC(=O)c2ccco2)c(C)c1	1.5	19.8	x	4.0	3.0	x
COc1ccc(NS(=O)(=O)c2cccc(C(=O)OCC(=O)Nc3cc(C)on3)c2)cc1	1.1	42.2*	x	-5.0	-19.6	x
CC(=O)c1ccc(-n2nncc2C(C)(C)C)cc1	1.2	33.5*	-7.3	-2.0	-8.9	5.5
CCOc1ccccc1/C=C1/C(=O)NN(c2ccc(C)c(Cl)c2)C1=O	x	x	x	x	x	69.4*
CCOC(=O)C1=C(CSc2nc3ccccc3s2)NC(=O)NC1c1cc(C)ccc1C (stereo not given)	1	37.1*	x	-15.0	12.0	x
C=CCSc1nnc(NC(=O)c2nc(SCC)ncc2Cl)s1	1	33.0*	x	4.0	7.5	x
O=C(Cc1ccccc1F)Nc1nc(-c2cccs2)cs1	0.9	5.6	91.2*	-1.0	9.6	-6.3
Cc1ccc(N2C(=O)C3CC=C(c4ccccc4)CC3C2=O)cc1 (stereo not given)	x	x	x	x	x	7.2
CCC(C)(C)n1nnnc1CN1CCC(c2nc3ccc(C)cc3[nH]2)CC1	2.3*	1.2	4.2	5.0	1.6	1.9
O=C(Oc1ccc([N+](=O)[O-])c(Cl)c1)c1c(F)cccc1F	x	x	x	x	x	4.8
Cc1nnc(NC(=O)c2cc(-c3ccc(Cl)cc3)nc3ccccc23)s1	x	x	x	x	x	-11.0
Clc1ccc(Cn2cc(/C=N/n3cnnc3)c3ccccc32)cc1	1.2	42.3*	36.0	3.0	-4.0	2.3
O=C(Cn1ccc2ccccc2c1=O)NCCC(=O)NC1CCN(Cc2ccccc2)CC1	1.5	49.3*	-12.7	8.0	-3.5	-6.8
Cn1c(N2CCCC2)nc2c1c(=O)n(Cc1ccc(F)cc1)c(=O)n2C	1.1	10.8	-7.2	-4.0	-0.3	11.0
O=C(CSCC(=O)Nc1cccc(C(F)(F)F)c1)Nc1ccccc1	x	x	x	x	x	-2.1
Cc1c(Cl)cccc1-c1ccc(/C=C/c2cc(C(F)(F)F)[nH]c(=O)n2)o1	x	x	x	x	x	8.2
COC(=O)c1cc(OC)c(OC)cc1NC(=O)Nc1ccccc1OC	0.8	17.9	-16.2	1.0	9.7	10.1
Cc1oc(-c2ccccc2F)nc1CN1CCC(C(=O)NCc2ccco2)CC1	1.3	-1.9	-0.2	1.0	6.3	-4.5
COC(=O)C1=C(N)Oc2cc(C)n(Cc3ccco3)c(=O)c2C1c1cccc(Cl)c1 (stereo not given)	1	25.4	67.5*	-17.0	-2.8	-4.7
CC(=O)Nc1ccc(S(=O)(=O)N2CCN(c3cccc(C)c3C)CC2)cc1	0.9	50.6*	22.4	-1.0	2.2	-3.4
O=S(=O)(/N=C(/Nc1cccc(O)c1)c1ccccc1)c1ccccc1	x	x	x	x	x	3.8
COC(=O)c1ccccc1S(=O)(=O)N(Cc1ccco1)Cc1cc2cc(OC)ccc2[nH]c1=O	1.2	7.2	-12.4	-9.0	-1.0	8.7
N#Cc1nc(Cc2ccccc2)oc1NCc1ccccc1Cl	1.1	46.0*	92.6*	30.0	17.2	2.8
Cc1ccc2cc(CN(Cc3ccco3)C(=O)C3CCCCC3)c(=O)[nH]c2c1C	1	35.2*	-3.7	-3.0	13.2	-0.8
CC(=O)c1ccc(NC(=O)C2CCCN2S(=O)(=O)c2cccc3cccnc23)cc1 (stereo not given)	1	31.3*	1.8	6.0	4.6	4.1
C/C(=N\NC(=O)c1c[nH]c2ccccc12)c1ccco1	2.3*	18.7	x	15.0	3.1	1.2
